In ChEMBL document CHEMBL2311257, “Synthesis and antioxidant activity of thymol and carvacrol based Schiff bases” (Bioorg Med Chem Lett, 2013):
≈ marks a conversion by molar mass, not a printed value.

Assays:
Format in all cases: functional
[1] = system: Radical scavenging activity; assay: Antioxidant activity assessed as DPPH radical scavenging activity in ethanol solution at 50 ug/mL
Summary of the method: (§1)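 Compound dissolved in ethanol, then ethanolic DPPH added. Incubated 30 min in the dark. DPPH decrease read as absorbance at 517 nm against an ethanol blank, with ascorbic acid as reference. % activity = [(A0 − Ai)/A0] × 100, where A0 is absorbance without compound and Ai with compound. IC50 taken from activity across concentrations.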

[2] = system: Radical scavenging activity; assay: Antioxidant activity assessed as DPPH radical scavenging activity in ethanol solution at 25 ug/mL; summary of the method: as §1
[3] = system: Radical scavenging activity; assay: Antioxidant activity assessed as DPPH radical scavenging activity in ethanol solution at 100 ug/mL; summary of the method: as §1
[4] = system: Radical scavenging activity; assay: Antioxidant activity assessed as DPPH radical scavenging activity in ethanol solution at 10 ug/mL; summary of the method: as §1
[5] = system: Radical scavenging activity; assay: Antioxidant activity assessed as DPPH radical scavenging activity in ethanol solution at 5 ug/mL; summary of the method: as §1
[6] = system: Radical scavenging activity; assay: Antioxidant activity assessed as DPPH radical scavenging activity in ethanol solution; summary of the method: as §1

Row | SMILES | Activity [1] [%] | Activity [2] [%] | Activity [3] [%] | Activity [4] [%] | Activity [5] [%] | IC50 [6] [µg/mL]
1 | Cc1cc(O)c(C(C)C)cc1/N=C/c1ccccn1 | 74.6 | 58.4 | 92.8 | 43.6 | 25.5 | 23.86 (≈ 93.8 µM)
2 | Cc1cc(O)c(C(C)(C)C)cc1/N=C/c1ccc(Cl)cc1 | 73.9 | 61.5 | 79.8 | 42.6 | 29.7 | 22.2 (≈ 73.6 µM)
3 | CCCc1ccc(/C=N/c2cc(C(C)(C)C)c(O)cc2C)cc1 | 70.8 | 62.9 | 84 | 45.8 | 28.6 | 21.12 (≈ 68.2 µM)
4 | Cc1cc(O)c(C(C)(C)C)cc1/N=C/c1ccc([N+](=O)[O-])cc1 | 62.4 | 45.3 | 73 | 26 | 16.8 | 47.39 (≈ 152 µM)
5 | Cc1cc(O)c(C(C)(C)C)cc1/N=C/c1ccc(C(C)C)cc1 | 74 | 64 | 86.4 | 45.9 | 28.7 | 19.42 (≈ 62.8 µM)
6 | Cc1cc(O)c(C(C)C)cc1/N=C/c1ccc(F)cc1 | 73.2 | 62.9 | 79.2 | 44.1 | 21.7 | 25.59 (≈ 94.3 µM)
7 | Cc1ccc(/C=N/c2cc(C)c(O)cc2C(C)C)cc1 | 73.4 | 60.7 | 81.3 | 44.9 | 22.1 | 25.58 (≈ 95.7 µM)
8 | Cc1cc(/N=C/c2ccc(Br)cc2)c(C(C)C)cc1O | 64.5 | 63.1 | 79.9 | 45.4 | 28.8 | 23.77 (≈ 71.5 µM)
9 | Cc1cc(O)c(C(C)C)cc1/N=C/c1cccnc1 | 68.2 | 48 | 79 | 38.9 | 16.5 | 37.8 (≈ 149 µM)
10 | Cc1cc(O)c(C(C)(C)C)cc1/N=C/c1ccccc1 | 75.7 | 61.1 | 87 | 49.6 | 28 | 18.6 (≈ 69.6 µM)
11 | Cc1cc(/N=C/c2ccc(C(C)C)cc2)c(C(C)C)cc1O | 72.4 | 61.7 | 78 | 49.5 | 25.8 | 21.08 (≈ 71.4 µM)
12 | Cc1cc(O)c(C(C)C)cc1/N=C/c1ccc([N+](=O)[O-])cc1 | 50.9 | 36.2 | 65.3 | 17.6 | 10.3 | 63.03 (≈ 211 µM)
13 | Cc1cc(/N=C/c2ccc3c(c2)OCO3)c(C(C)C)cc1O | 77.5 | 68.6 | 88.8 | 45.4 | 28.8 | 16.58 (≈ 55.8 µM)
14 | Cc1ccc(C(C)C)cc1O [CARVACROL] | 27.4 | 18.4 | 37.4 | 9.91 | 5.17 | 131.24 (≈ 874 µM)
15 | Cc1cc(/N=C/c2ccc(Cl)cc2)c(C(C)C)cc1O | 68 | 59.6 | 75.6 | 47.3 | 27.8 | 24.29 (≈ 84.4 µM)
16 | Cc1cc(O)c(C(C)(C)C)cc1/N=C/c1ccc(Br)cc1 | 74.2 | 59.4 | 81.1 | 43.9 | 32.8 | 20.36 (≈ 58.8 µM)
17 | Cc1cc(O)c(C(C)C)cc1/N=C/c1ccc(Cl)cc1 | 74.1 | 63.8 | 79.8 | 44.7 | 22.4 | 24.11 (≈ 83.8 µM)

Row | SMILES | Activity [1] [%] | Activity [2] [%] | Activity [3] [%] | Activity [4] [%] | Activity [5] [%] | IC50 [6] [µg/mL]
18 | Cc1cc(O)c(C(C)C)cc1/N=C/c1ccccc1 | 77.9 | 60.6 | 83.8 | 45.2 | 31.6 | 18.55 (≈ 73.2 µM)
19 | Cc1cc(/N=C/c2ccccc2)c(C(C)C)cc1O | 75 | 63.1 | 82.5 | 45.4 | 24.6 | 22.26 (≈ 87.9 µM)
20 | Cc1cc(/N=C/c2ccc(C(C)(C)C)cc2)c(C(C)C)cc1O | 70.2 | 62.1 | 79.2 | 49.9 | 25 | 21.89 (≈ 70.7 µM)
21 | Cc1cc(O)c(C(C)C)cc1/N=C/c1ccc(C(C)C)cc1 | 70.5 | 67.5 | 82.6 | 50.8 | 24.5 | 18.66 (≈ 63.2 µM)
22 | Cc1ccc(/C=N/c2cc(C(C)C)c(O)cc2C)cc1 | 71.4 | 64.7 | 75.1 | 45 | 27.3 | 21.89 (≈ 81.9 µM)
23 | Cc1cc(/N=C/c2ccc(F)cc2)c(C(C)C)cc1O | 66.3 | 58.8 | 73.7 | 41.1 | 22.5 | 32.52 (≈ 120 µM)
24 | Cc1cc(O)c(C(C)C)cc1/N=C/c1ccc(Br)cc1 | 72.5 | 60 | 80.9 | 46.9 | 27.7 | 22.05 (≈ 66.4 µM)
25 | O=C1O[C@H]([C@@H](O)CO)C(O)=C1O [ASCORBIC ACID] | 94.4 | 85 | 95.6 | 45 | 18.9 | 11.66 (≈ 66.2 µM)
26 | Cc1cc(/N=C/c2ccc([N+](=O)[O-])cc2)c(C(C)C)cc1O | 55.8 | 43 | 68.6 | 32 | 17.1 | 51.92 (≈ 174 µM)
27 | CCc1ccc(/C=N/c2cc(C(C)(C)C)c(O)cc2C)cc1 | 72.4 | 56.3 | 80.9 | 47.2 | 27.1 | 24.04 (≈ 81.4 µM)
28 | Cc1cc(O)c(C(C)(C)C)cc1/N=C/c1ccc2c(c1)OCO2 | 87.5 | 68.5 | 89.3 | 49.8 | 25.1 | 13.64 (≈ 43.8 µM)
29 | Cc1cc(O)c(C(C)(C)C)cc1/N=C/c1ccc(F)cc1 | 72 | 57 | 75.3 | 41.8 | 28.5 | 26.96 (≈ 94.5 µM)
30 | Cc1cc(/N=C/c2cccnc2)c(C(C)C)cc1O | 71.1 | 61.9 | 73.8 | 34.2 | 21.8 | 32.76 (≈ 129 µM)
31 | Cc1cc(O)c(C(C)(C)C)cc1/N=C/c1ccccn1 | 80.7 | 61 | 91.7 | 44.7 | 22.4 | 22.27 (≈ 83 µM)
32 | Cc1cc(O)c(C(C)(C)C)cc1/N=C/c1ccc(C(C)(C)C)cc1 | 73 | 65.2 | 86.7 | 45.6 | 27.5 | 20.05 (≈ 62 µM)
33 | Cc1ccc(/C=N/c2cc(C(C)(C)C)c(O)cc2C)cc1 | 69.6 | 57.7 | 75.7 | 48.4 | 27.2 | 24.32 (≈ 86.4 µM)
